The source made the active and inactive calls. No cut-off for these calls is given here.
Legend:
[1] = Drug absorption in human intestine
[2] = Effective permeability across human intestinal membrane by Ussing chamber technique
[3] = Protein binding in plasma (unknown origin)
[4] = Apparent permeability in MDCK cells; conditions: dog
[5] = Permeability in human Caco2 cells; conditions: Caco-2
Cholinesterase = Cholinesterase (Equus caballus, UniProt P81908); assay: Inhibition of equine serum BuChE using butyrylthiocholine iodide as substrate preincubated for 20 mins followed by substrate addition measured after 25 mins by Ellman's method
Sequence of Cholinesterase (P81908 whole entry): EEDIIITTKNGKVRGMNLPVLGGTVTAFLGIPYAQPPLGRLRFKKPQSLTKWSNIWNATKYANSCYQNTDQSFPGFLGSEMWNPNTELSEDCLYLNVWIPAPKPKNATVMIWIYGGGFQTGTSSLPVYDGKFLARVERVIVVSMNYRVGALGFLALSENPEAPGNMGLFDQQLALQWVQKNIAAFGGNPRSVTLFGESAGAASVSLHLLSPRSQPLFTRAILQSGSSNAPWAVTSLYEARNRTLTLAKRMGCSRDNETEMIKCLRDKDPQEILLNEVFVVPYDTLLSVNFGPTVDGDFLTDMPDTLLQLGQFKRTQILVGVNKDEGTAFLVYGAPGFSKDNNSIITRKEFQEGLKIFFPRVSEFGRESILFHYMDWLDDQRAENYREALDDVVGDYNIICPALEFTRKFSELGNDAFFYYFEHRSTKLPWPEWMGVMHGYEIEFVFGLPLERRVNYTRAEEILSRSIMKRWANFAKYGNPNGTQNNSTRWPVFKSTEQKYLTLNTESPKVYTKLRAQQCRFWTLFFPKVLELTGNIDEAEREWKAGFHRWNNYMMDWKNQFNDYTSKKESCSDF
Method in brief: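 Ellman-type colorimetric assay in 0.1 M phosphate buffer pH 8.0 with 0.05 U/mL BuChE and 0.35 mM DTNB. Serial inhibitor dilutions pre-incubated with the mix for 20 min, then butyrylthiocholine iodide added (final 0.5 mM). […] At least three experiments in triplicate, mean ± SEM.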

[6] = target: T1, Amine oxidase [flavin-containing] B (Rattus norvegicus, UniProt P19643); assay: Irreversible inhibition of MAO-B in rat liver homogenate assessed as recovery of enzyme activity at 20 uM preincubated for 30 mins followed by centrifugation and washing with PBS buffer; assay type: tissue-based
T1 sequence (P19643 whole entry): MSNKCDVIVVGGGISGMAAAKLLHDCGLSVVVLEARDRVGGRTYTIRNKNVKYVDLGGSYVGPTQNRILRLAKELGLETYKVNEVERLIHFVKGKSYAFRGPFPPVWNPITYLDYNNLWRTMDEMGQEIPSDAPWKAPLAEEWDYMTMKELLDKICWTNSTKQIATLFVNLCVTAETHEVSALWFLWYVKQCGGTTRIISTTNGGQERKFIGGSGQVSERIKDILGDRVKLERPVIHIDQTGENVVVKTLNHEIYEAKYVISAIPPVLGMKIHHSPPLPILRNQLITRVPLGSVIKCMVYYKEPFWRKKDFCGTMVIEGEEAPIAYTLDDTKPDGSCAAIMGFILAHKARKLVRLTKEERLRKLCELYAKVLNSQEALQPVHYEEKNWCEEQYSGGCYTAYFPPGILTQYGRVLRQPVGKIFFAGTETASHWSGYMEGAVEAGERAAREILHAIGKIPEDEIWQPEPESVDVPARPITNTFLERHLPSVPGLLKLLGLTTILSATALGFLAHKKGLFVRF
Method in brief: (§1)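 Enzyme pre-incubated 30 min at 37 °C with inhibitor: 10 μM (MAO A) or 20 μM (MAO B). […] Three cycles of washing in 50 mM phosphate buffer pH 7.4 and centrifugation at 25,000 g, 10 min, 4 °C. Protein measured by Bradford; activity then assayed by the radiometric method. Six independent experiments in triplicate; Kruskal-Wallis analysis.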

[7] = Hepatotoxicity in human HepG2 cells assessed as cell viability at 1 uM by MTT assay relative to control; assay type: toxicity, cell-based; conditions: read-out: Activity
[8] = Hepatotoxicity in human HepG2 cells assessed as cell viability at 3 uM by MTT assay relative to control; assay type: toxicity, cell-based; conditions: read-out: Activity
[9] = target: T1, Amine oxidase [flavin-containing] B; assay: Inhibition of MAO-B in rat liver homogenate; assay type: tissue-based
Method in brief: (§2)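 Rat liver homogenate as the MAO source. The enzyme is pre-incubated 30 min with several inhibitor concentrations in 50 mM phosphate buffer, pH 7.4. […] Mean ± SEM of at least three experiments in quadruplicate.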

[10] = Hepatotoxicity in human HepG2 cells assessed as cell viability at 100 uM by MTT assay relative to control; assay type: toxicity, cell-based; conditions: read-out: Activity
[11] = Metal chelating activity assessed as compound concentration required for zinc complex formation after 1 hr by UV-Vis spectrometric analysis; assay type: physicochemical
Method in brief: (§3)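 UV-Vis spectra (220-300 nm) recorded in distilled water at room temperature in 1 cm quartz cells. Ligand at 10 μM with increasing CuSO4, Fe2(SO4)3 or ZnSO4. Incubation times: Cu(II) 5 min, Zn(II) 1 h, Fe(III) overnight. Stoichiometry found by Job's method, plotting absorbance at 257 nm against ligand mole fraction.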

[12] = Hepatotoxicity in human HepG2 cells assessed as cell viability at 1000 uM by MTT assay relative to control; assay type: toxicity, cell-based; conditions: read-out: Activity
Mus musculus [13] = assay: Cognitive enhancing effect in C57BL/6J mouse assessed as reversal of scopolamine-induced long-term memory deficit by measuring increase in latency time during probe session at 35 mg/kg, iv administered 90 mins prior to scopolamine-challenge measured after 24 hrs by passive avoidance test; assay type: functional, organism-based; parameters: dose 35 mg/kg
[14] = Hepatotoxicity in human HepG2 cells assessed as cell viability at 10 uM by MTT assay relative to control; assay type: toxicity, cell-based; conditions: read-out: Activity
[15] = Metal chelating activity assessed as compound concentration required for ferric ion complex formation by UV-Vis spectrometric analysis; assay type: physicochemical; method in brief: as §3
[16] = target: T2, Amine oxidase [flavin-containing] A (Rattus norvegicus, UniProt P21396); assay: Inhibition of MAO-A in rat liver homogenate; assay type: tissue-based; method in brief: as §2
T2 sequence (P21396 whole entry): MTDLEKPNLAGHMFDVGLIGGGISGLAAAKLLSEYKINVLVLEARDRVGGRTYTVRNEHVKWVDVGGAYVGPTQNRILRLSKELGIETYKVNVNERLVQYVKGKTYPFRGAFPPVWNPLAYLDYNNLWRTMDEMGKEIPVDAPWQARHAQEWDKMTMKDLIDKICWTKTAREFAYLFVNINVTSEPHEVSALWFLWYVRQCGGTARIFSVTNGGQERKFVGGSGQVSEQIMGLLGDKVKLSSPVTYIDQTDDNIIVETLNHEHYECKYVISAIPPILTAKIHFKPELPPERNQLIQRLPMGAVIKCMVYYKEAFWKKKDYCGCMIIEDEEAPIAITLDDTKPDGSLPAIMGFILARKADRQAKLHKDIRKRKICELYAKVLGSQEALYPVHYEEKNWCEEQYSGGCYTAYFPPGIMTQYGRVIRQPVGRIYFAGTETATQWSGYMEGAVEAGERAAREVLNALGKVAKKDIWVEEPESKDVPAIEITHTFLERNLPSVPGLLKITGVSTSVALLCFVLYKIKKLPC

[17] = target: T2, Amine oxidase [flavin-containing] A; assay: Irreversible inhibition of MAO-A in rat liver homogenate assessed as recovery of enzyme activity at 10 uM preincubated for 30 mins followed by centrifugation and washing with PBS buffer; assay type: tissue-based; method in brief: as §1
[18] = Metal chelating activity assessed as compound concentration required for copper complex formation after 5 mins by UV-Vis spectrometric analysis; assay type: physicochemical; method in brief: as §3
[19] = target: T2, Amine oxidase [flavin-containing] A; assay: Inhibition of MAO-A in rat liver homogenate preincubated for 30 mins; assay type: tissue-based; method in brief: as §2
[20] = target: T1, Amine oxidase [flavin-containing] B; assay: Inhibition of MAO-B in rat liver homogenate preincubated for 30 mins; assay type: tissue-based; method in brief: as §2
[21] = Hepatotoxicity in human HepG2 cells assessed as cell viability at 300 uM by MTT assay relative to control; assay type: toxicity, cell-based; conditions: read-out: Activity
Acetylcholinesterase = Acetylcholinesterase (Electrophorus electricus, UniProt O42275); assay: Inhibition of electric eel AChE using acetylthiocholine iodide as substrate preincubated for 20 mins followed by substrate addition measured after 5 mins by Ellman's method
Sequence of Acetylcholinesterase (O42275 whole entry): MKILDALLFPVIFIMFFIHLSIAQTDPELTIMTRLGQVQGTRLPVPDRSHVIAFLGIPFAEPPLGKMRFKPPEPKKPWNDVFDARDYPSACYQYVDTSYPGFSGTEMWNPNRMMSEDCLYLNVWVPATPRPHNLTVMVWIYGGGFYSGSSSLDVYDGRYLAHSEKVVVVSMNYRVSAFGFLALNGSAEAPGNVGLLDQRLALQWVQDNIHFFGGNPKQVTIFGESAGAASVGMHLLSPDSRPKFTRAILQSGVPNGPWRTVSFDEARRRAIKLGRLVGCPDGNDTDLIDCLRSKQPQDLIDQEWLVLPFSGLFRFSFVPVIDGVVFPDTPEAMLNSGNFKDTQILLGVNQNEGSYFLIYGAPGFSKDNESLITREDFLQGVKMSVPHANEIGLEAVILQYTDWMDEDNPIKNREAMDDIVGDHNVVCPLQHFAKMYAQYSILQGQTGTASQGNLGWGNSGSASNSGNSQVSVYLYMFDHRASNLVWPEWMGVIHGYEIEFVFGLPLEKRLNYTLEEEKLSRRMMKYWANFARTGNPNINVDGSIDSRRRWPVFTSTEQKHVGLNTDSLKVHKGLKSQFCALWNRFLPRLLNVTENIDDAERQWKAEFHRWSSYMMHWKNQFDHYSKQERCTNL

Mus musculus [22] = assay: Cognitive enhancing effect in C57BL/6J mouse assessed as reversal of scopolamine-induced long-term memory deficit by measuring latency time during training session at 35 mg/kg, iv administered 90 mins prior to scopolamine-challenge measured after 24 hrs by passive avoidance test; assay type: functional, organism-based; parameters: dose 35 mg/kg
[23] = target: Acetylcholinesterase (Electrophorus electricus) (UniProt O42275); assay: Mixed-type inhibition of electric eel AChE using acetylthiocholine iodide as substrate at 0.5 to 5 uM by Lineweaver-Burk plot analysis
Sequence of Acetylcholinesterase (Electrophorus electricus) (O42275 24-633 limits assumed): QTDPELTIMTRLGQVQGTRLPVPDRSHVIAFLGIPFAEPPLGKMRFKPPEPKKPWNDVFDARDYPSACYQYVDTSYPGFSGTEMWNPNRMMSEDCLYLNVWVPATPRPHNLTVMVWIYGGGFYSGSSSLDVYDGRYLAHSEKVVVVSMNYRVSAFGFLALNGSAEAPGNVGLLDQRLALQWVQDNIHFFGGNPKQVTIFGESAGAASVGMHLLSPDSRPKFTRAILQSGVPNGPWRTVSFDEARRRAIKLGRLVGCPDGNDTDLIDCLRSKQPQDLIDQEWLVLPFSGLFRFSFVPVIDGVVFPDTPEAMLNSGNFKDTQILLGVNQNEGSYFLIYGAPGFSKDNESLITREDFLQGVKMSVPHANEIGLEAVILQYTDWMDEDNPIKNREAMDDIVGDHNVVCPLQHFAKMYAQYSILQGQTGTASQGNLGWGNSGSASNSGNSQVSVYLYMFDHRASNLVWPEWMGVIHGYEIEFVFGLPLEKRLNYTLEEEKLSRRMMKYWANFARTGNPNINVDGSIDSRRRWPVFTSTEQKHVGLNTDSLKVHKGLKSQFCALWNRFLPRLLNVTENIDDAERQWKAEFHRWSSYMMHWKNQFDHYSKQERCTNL

[24] = Hepatotoxicity in human HepG2 cells assessed as cell viability at 30 uM by MTT assay relative to control; assay type: toxicity, cell-based; conditions: read-out: Activity
Mus musculus [25] = assay: Cognitive enhancing effect in C57BL/6J mouse assessed as reversal of scopolamine-induced long-term memory deficit by measuring latency time during training session at 1 mg/kg, iv administered 90 mins prior to scopolamine-challenge measured after 24 hrs by passive avoidance test; assay type: functional, organism-based; parameters: dose 1 mg/kg
Mus musculus [26] = assay: Cognitive enhancing effect in C57BL/6J mouse assessed as reversal of scopolamine-induced long-term memory deficit by measuring increase in latency time during probe session at 1 mg/kg, iv administered 90 mins prior to scopolamine-challenge measured after 24 hrs by passive avoidance test; assay type: functional, organism-based; parameters: dose 1 mg/kg

Row | Compound | Fa [1] [%] | Papp [2] [×10⁻⁶ cm/s] | fraction unbound [3] | Papp [4] [×10⁻⁶ cm/s] | Papp [5] [×10⁻⁶ cm/s] | IC50 (Cholinesterase) [µM] | viability at 1 µM [7] [%] | viability at 3 µM [8] [%] | viability at 100 µM [10] [%] | viability at 1000 µM [12] [%] | viability at 10 µM [14] [%] | viability at 300 µM [21] [%] | IC50 (Acetylcholinesterase) [µM] | viability at 30 µM [24] [%] | other results
1 | C#CCN(Cc1ccc(O)c2ncccc12)C(C#N)C1CCN(Cc2ccccc2)CC1 (racemic) | 96.8 | 336 | 0.197 | 34.8 | 4.93 | – | – | – | – | – | – | – | – | – | –
2 | C#CCN(Cc1ccc(O)c2ncccc12)C(C#N)CC1CCN(Cc2ccccc2)CC1 (racemic) | 96.9 | 375 | 0.216 | 32.2 | 5.2 | – | – | – | – | – | – | – | – | – | –
3 | C#CCN(Cc1ccc(O)c2ncccc12)C(C#N)CCC1CCN(Cc2ccccc2)CC1 (racemic) | 97 | 418 | 0.2 | 30.6 | 5.44 | 1.6 | 98.4 | 94.8 | 85.6 | 51.5 | 94.4 | 71.4 | 1.8 | 92.4 | inhibition (INH) [6]: Active; inhibition (INH) [9]: Dose-dependent effect; Activity [11]: 0.65 mole fraction; Activity (Mus musculus [13]): Active; Activity [15]: 0.5 mole fraction; inhibition (INH) [16]: Dose-dependent effect; inhibition (INH) [17]: Active; Activity [18]: 0.65 mole fraction; IC50 [19]: 3.8 µM; IC50 [20]: 8.3 µM; Activity (Mus musculus [22]): inactive; inhibition [23]: Active
4 | C#CCN(C)CCCOc1ccc(Cl)cc1Cl [CLORGILINE] | – | – | – | – | – | ≥ 500 | – | – | – | – | – | – | ≥ 500 | – | –
5 | COc1cc2c(cc1OC)C(=O)C(CC1CCN(Cc3ccccc3)CC1)C2 (stereo not given) [DONEPEZIL] | 98 | – | 0.154 | – | – | – | 98.6 | 97 | 80 | 40.9 | 92.4 | 53.4 | – | 83.5 | Activity (Mus musculus [25]): inactive; Activity (Mus musculus [26]): Active
6 | C#CCN(C)[C@H](C)Cc1ccccc1 [SELEGILINE] | – | – | – | – | – | – | – | – | – | – | – | – | ≥ 500 | – | –

From ChEMBL document CHEMBL3286171 (Eur J Med Chem, 2014)
